# Reference: ChEMBL document CHEMBL2069224, “Synthesis and cytotoxic activity of non-naturally substituted 4-oxycoumarin derivatives” (Bioorg Med Chem Lett, 2012)
# Calls of active or inactive are those of the source. No cut-off for these calls is given here.
# Key:
# HL-60 [1] = experiment: Cytotoxicity against human HL60 cells assessed as cell viability at 10 uM after 72 hrs by WST1 assay relative to control; assay type: functional; settings: HL-60, 72 h, read-out: Activity
# Summary of the method: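 Suspension HL-60 cells were kept in IMDM with 20% FBS, L-glutamine and antibiotics at 37 °C under 5% CO2. They were seeded without an attachment wait and exposed 72 h to a single 10 µM concentration. WST-1 was added at 1/10 volume, incubated 60 min at 37 °C, and formazan read at 450 nm. Viability is given as % of vehicle-treated cells, from three independent experiments in triplicate.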
# MCF7 [2] = experiment: Cytotoxicity against human MCF7 cells assessed as cell viability at 10 uM after 72 hrs by WST1 assay relative to control; assay type: functional; settings: MCF7, 72 h, read-out: Activity
# Summary of the method: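 After 24 h attachment, MCF-7 cells (RPMI 1640, 10% FBS, L-glutamine, antibiotics, 37 °C, 5% CO2) were exposed 72 h to a single 10 µM concentration. WST-1 was added at 1/10 volume, incubated 60 min at 37 °C, and absorbance read at 450 nm. Viability is expressed as % of vehicle-treated cells, from three independent experiments each in triplicate.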
# U-937 [3] = experiment: Cytotoxicity against human U937 cells after 72 hrs by WST1 assay in presence of 20% FBS; assay type: functional, cell-based; settings: U-937, 72 h
# Summary of the method: (§1)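 Cells were cultured with 10% FBS. Viability runs used 10% or 20% FBS and 72 h exposure over 0.01–100 µM. WST-1 cleavage to formazan was read at 450 nm. % viable cells vs vehicle was fitted by nonlinear least squares to give IC50.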
# HL-60 [4] = experiment: Cytotoxicity against human HL60 cells after 72 hrs by WST1 assay in presence of 10% FBS; assay type: functional, cell-based
# Summary of the method: (§2)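 HL-60 cells from ATCC were grown in IMDM with 2 mM L-glutamine, 20% FBS, amphotericin B, penicillin and streptomycin at 37 °C under 5% CO2. Suspension cells were seeded without an attachment wait, then treated 72 h at 0.01–100 µM in 10% or 20% FBS. WST-1 was added at 1/10 volume for 60 min at 37 °C and A450 read. IC50 came from a nonlinear least-squares fit of % viable cells vs vehicle.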
# U-937 [5] = experiment: Cytotoxicity against human U937 cells after 72 hrs by WST1 assay in presence of 10% FBS; assay type: functional, cell-based; summary of the method: as §1
# HL-60 [6] = experiment: Cytotoxicity against human HL60 cells after 72 hrs by WST1 assay in presence of 20% FBS; assay type: functional, cell-based; settings: HL-60, 72 h; summary of the method: as §2
# MCF7 [7] = experiment: Cytotoxicity against human MCF7 cells after 72 hrs by WST1 assay in presence of 20% FBS; assay type: functional, cell-based; settings: MCF7, 72 h
# Summary of the method: (§3)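 MCF-7 cells from ATCC were grown in RPMI 1640 with 10% FBS, 2 mM L-glutamine and antibiotics at 37 °C under 5% CO2. They were seeded in 96-well plates, allowed to attach 24 h, then treated 72 h at 0.01–100 µM in 10% or 20% FBS. WST-1 was added at 1/10 volume for 60 min at 37 °C and A450 read. IC50 came from nonlinear least-squares fitting of % viability vs vehicle.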
# [8] = Solubility of the compound in RPMI 1640 medium by microscopic analysis; assay type: physicochemical
# Summary of the method: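 Compound solubility in the assay medium was judged by microscopic inspection.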
# MCF7 [9] = experiment: Cytotoxicity against human MCF7 cells after 72 hrs by WST1 assay in presence of 10% FBS; assay type: functional, cell-based; summary of the method: as §3
# N2a = experiment: Cytotoxicity against mouse Neuro2a cells after 72 hrs by WST1 assay in presence of 10% FBS; assay type: functional, cell-based; summary of the method: as §1
# [10] = Cytotoxicity against mouse Neuro2a cells after 72 hrs by WST1 assay in presence of 20% FBS; assay type: functional, cell-based; settings: N2a; summary of the method: as §1
Structure (SMILES),viability at 10 µM (HL-60 [1]),viability at 10 µM (MCF7 [2]),also measured
O=c1cc(OCc2ccccc2)c2ccccc2o1,72.7%,95%,
O=c1oc2ccccc2c(O)c1-c1ccccc1,73.4%,96.7%,
COc1ccc(-c2c(O)c3ccccc3oc2=O)c(OC)c1,100%,91.9%,
COc1cc(OC)c2c(O)cc(=O)oc2c1,23.2%,17.1%,IC50 (U-937 [3]): 0.21 µM; Activity (HL-60 [4]): Active; Activity (U-937 [5]): Active; IC50 (HL-60 [6]): 2 µM; IC50 (MCF7 [7]): 2.1 µM; solubility [8]: 20 µM; Activity (MCF7 [9]): Active; Activity (N2a): Active; IC50 [10]: 0.55 µM
Cc1ccc2oc(=O)cc(OCc3ccccc3)c2c1,76%,104%,
COc1ccc(-c2c(O)c3cc(C)ccc3oc2=O)c(OC)c1,74.4%,69%,
CC/C(=C(\c1ccccc1)c1ccc(OCCN(C)C)cc1)c1ccccc1 [TAMOXIFEN],,,IC50 (HL-60 [6]): 14.3 µM; IC50 (MCF7 [7]): 8.6 µM
O=c1ccc2ccccc2o1 [COUMARIN],,,IC50 (U-937 [3]): > 50 µM; IC50 (HL-60 [6]): > 50 µM; IC50 (MCF7 [7]): > 50 µM; IC50 [10]: > 50 µM
Cc1ccc2oc(=O)c(-c3ccccc3)c(OCc3ccccc3)c2c1,92.3%,53.5%,
COc1ccc2c(O)cc(=O)oc2c1OC,28.9%,114%,IC50 (U-937 [3]): 4.3 µM; Activity (HL-60 [4]): Active; Activity (U-937 [5]): Active; IC50 (HL-60 [6]): 9.1 µM; IC50 (MCF7 [7]): 62.3 µM; solubility [8]: 100 µM; Activity (N2a): Active; IC50 [10]: 1.4 µM
COc1ccc(-c2c(O)c3cc(C)ccc3oc2=O)cc1,83.9%,106%,
O=c1oc2ccccc2c(OCc2ccccc2)c1-c1ccccc1,94.7%,113%,
COc1ccc(-c2c(O)c3ccccc3oc2=O)cc1,86.6%,115%,
Cc1ccc2oc(=O)c(-c3ccccc3)c(O)c2c1,73.9%,72.6%,
